Screens as filed in PubChem BioAssay.
LANA-H2B inh: blocks KSHV LANA binding to histone H2A/H2B. AID 2629. actives 0.6% (n = 320,000). cell-free LANA-H2A/H2B peptide, fluorescence polarization. inhibition, % (concentration not given with the values). Q9QR71; in the data active = inhibition mostly above about 10%, no sharp cut-off; inactive = mostly below about 6.7%
GPR7 antagonist: blocks human GPR7 receptor signaling. AID 1861. inhibition, % at 4.4 µM. actives 1.1% (n = 290,000). GPR7-expressing cells, fluorescence antagonist assay; in the data active = inhibition above about 16%, passing the limit was not always enough;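 also: cells stimulated with the agonist NPW; 0% = agonist with vehicle and 100% = vehicle without agonist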
Target sequence (P48145 whole entry, looked up): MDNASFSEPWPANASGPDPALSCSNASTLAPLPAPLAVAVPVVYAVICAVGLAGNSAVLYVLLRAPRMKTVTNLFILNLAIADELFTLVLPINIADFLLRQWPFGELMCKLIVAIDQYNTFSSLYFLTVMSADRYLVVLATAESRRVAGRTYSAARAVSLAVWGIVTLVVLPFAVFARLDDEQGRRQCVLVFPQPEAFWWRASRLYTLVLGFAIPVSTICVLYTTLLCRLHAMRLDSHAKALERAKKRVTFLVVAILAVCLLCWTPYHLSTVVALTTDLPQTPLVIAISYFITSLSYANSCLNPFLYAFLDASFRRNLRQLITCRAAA
TRPN1 ag: agonists of zebrafish TRPN1 channel. actives 0.18% (n = 220,000). activation, % at 3 µM. AID 1424. HEK293 zebrafish TRPN1-YFP, Fluo-8 calcium fluorescence; 100% = response to 87 µM carbachol;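 active = activation above its plate's cutoff, the mean activation of test wells on that plate plus 3 SD, cut at about 19% in these data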;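 also: 0% = DMSO alone and 100% = 87 µM carbachol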
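Material: zebrafish TRPN1-YFP in HEK293 cells. Doses: one dose of 3 µM, 0.3% DMSO. Incubation: dye 1 h 37 °C plus 30 min RT. Measured by: intracellular calcium fluorescence with Fluo-8.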
TAAR1 ag: agonists of human TAAR1. activation, % at 3 µM. Q96RJ0. CHO RD-HGA16 TAAR1, Fluo-8 calcium fluorescence; vehicle wells 0%, saturating PEA agonist 100%. actives 0.99% (n = 360,000);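 active = activation above the mean activation of all test compounds in the run plus 3 SD, cut at about 38% in these data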
Target sequence (Q96RJ0 whole entry, looked up): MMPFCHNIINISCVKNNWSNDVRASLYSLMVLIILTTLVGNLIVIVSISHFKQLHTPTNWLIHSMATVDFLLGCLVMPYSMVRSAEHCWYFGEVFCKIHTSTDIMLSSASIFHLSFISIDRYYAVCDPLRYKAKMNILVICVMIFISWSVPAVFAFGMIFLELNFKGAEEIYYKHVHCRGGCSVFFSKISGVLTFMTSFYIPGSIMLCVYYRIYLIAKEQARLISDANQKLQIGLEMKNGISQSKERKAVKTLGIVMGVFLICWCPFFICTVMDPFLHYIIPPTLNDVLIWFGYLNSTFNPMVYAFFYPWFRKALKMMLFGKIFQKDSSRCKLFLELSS
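System: CHO-derived RD-HGA16 cells with stable Gα16 and human TAAR1. Times: 17-24 h plating, Fluo-8 75 min 37 °C, 30 min RT. Measured by: calcium-sensitive Fluo-8 signal, excitation 470-495, emission 515-575 nm. Read-out basis: % activation relative to PEA EC100 response. Control set: DMSO and PEA EC100. Repeats: no replicates (n 1).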
TRPML3 agonist: activates the human TRPML3 channel. Q8TDD5. HEK293 TRPML3-YFP, Fluo-8 calcium fluorescence; 100% = the carbachol control signal. activation, % at 3 µM. actives 0.29% (n = 220,000);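 active = activation above its plate's cutoff, the mean activation of the plate's test wells plus 3 SD, cut at about 12% in these data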;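 also: 0% = DMSO only wells and 100% = carbachol wells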
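Material: TRPML3-YFP stable HEK293 cells | Dosing: One concentration, 3 µM nominal, 0.3% DMSO | Timing: 125 s total fluorescence read per well | Technique: Fluo-8 calcium dye fluorescence, ex 470-495, em 515-575 nm | Measure: Percent activation from peak-to-basal fluorescence ratio, scaled between DMSO and carbachol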
TAAR1 antag: antagonists of human TAAR1; inhibition, % at 3 µM; actives 1.5% (n = 360,000); CHO RD-HGA16 TAAR1, Fluo-8 calcium fluorescence, antagonist; Q96RJ0;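 active = inhibition above a per-plate cutoff, the mean inhibition of test compounds on that plate plus 3 SD, cut at about 49% in these data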;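 also: 0% = DMSO plus EC80 beta-PEA response and 100% = DMSO alone without agonist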
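Assay system: CHO-derived RD-HGA16 cells stably expressing human TAAR1 plus Gα16. Timing: 140 s kinetic read after compound, 140 s after agonist. Technique: kinetic Fluo-8 calcium fluorescence measurement. Measure: % inhibition of agonist calcium response.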
TAAR1 ag confirm: confirmation of human TAAR1 agonists | shares compounds with TAAR1 ag | CHO RD-HGA16 TAAR1, Fluo-8 calcium fluorescence; scaled: DMSO 0%, maximal phenethylamine 100% | activation, % at 3 µM | actives 82% (n = 2,400) | AID 651783;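 active = activation above a cutoff set at the run's mean compound activation plus 3 SD, cut at about 39% in these data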
Ga16 ag counter: nonselective agonist in parental cells, TAAR1 agonist counter-screen; shares compounds with TAAR1 ag; CHO-Ga16 parental, Fluo-8 calcium fluorescence; normalized to maximal ATP response, DMSO zero; activation, % at 3 µM; actives 50% (n = 2,400);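 active = activation above the run cutoff, the mean activation over all tested wells plus 3 SD, cut at about 12% in these data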;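 also: 0% = DMSO wells and 100% = maximal ATP response on the peak over basal ratio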
TAAR1 desensitize: TAAR1 response desensitization, agonist counter-screen; CHO RD-HGA16 hTAAR1, Fluo-8 calcium, beta-PEA response inhibition; AID 651951; shares compounds with TAAR1 ag; actives 46% (n = 2,400); inhibition, % at 3 µM;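 active = inhibition above the run cutoff, the mean inhibition of all test compounds plus 3 SD, cut at about 49% in these data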;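 also: beta-PEA stimulus applied at its EC80; loss of beta-PEA calcium signal after compound pretreatment read as receptor desensitization; 0% = DMSO with beta-PEA at EC80 and 100% = DMSO alone without agonist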
Ga16 antag count: counter-screen for TAAR1 agonists: nonselective Ga16 antagonists; CHO-Ga16 ATP-induced calcium, Fluo-8 fluorescence; actives 39% (n = 2,400); shares compounds with TAAR1 ag; AID 651952; inhibition, % at 3 µM;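 active = inhibition above the plate's mean compound inhibition plus 3 SD, computed per plate, cut at about 22% in these data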;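 also: 0% = EC80 ATP with DMSO and 100% = DMSO wells without ATP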
Numbers without * were called inactive; · = no result given. An excerpt weighted towards active compounds, which were near 3.4% of everything screened.

SMILES	LANA-H2B inh	GPR7 antagonist	TRPN1 ag	TAAR1 ag	TRPML3 agonist	TAAR1 antag	TAAR1 ag confirm	Ga16 ag counter	TAAR1 desensitize	Ga16 antag count
COc1cccc(-c2c(C(=O)N/N=C(\C)c3ccco3)nnn2-c2nonc2N)c1	7	-14	·	115*	·	17	128*	88*	49*	18
O=C(NCc1ccccc1)[C@H]1CCCN1C(=O)[C@H]1CCCN1C(=O)c1ccccc1C(F)(F)F	·	·	·	1	·	-15	·	·	·	·
COC(=O)C1=C(C)N(Cc2cccc(C(F)(F)F)c2)C(=NCC2CC2)NC1c1cccc(Cl)c1 (centres undefined)	·	·	·	72*	·	77*	61*	35*	66*	55*
Cc1ccccc1-n1nnnc1SCC(=O)c1c(N)n(C)c(=O)n(C)c1=O	·	-16	1	93*	1	11	130*	87*	42	14
O=C(c1ccccc1)c1ccc(OCC(O)CNCc2ccc(Cl)cc2)cc1 (centres undefined)	-5	22	·	49*	·	18	48*	17*	26	28*
CCN(CC(=O)Nc1c(F)cccc1F)C(=O)CCCSc1nc2ccccc2[nH]1	·	·	·	4	·	-10	·	·	·	·
COc1cc(C2c3cc4c(cc3OC(NCCc3ccccc3)C2C)OCO4)cc(OC)c1OC (centres undefined)	·	·	·	97*	·	91*	97*	5	100*	8
O=C(Cn1c(=O)cnc2ccccc21)NC1CCC(O)CC1 (centres undefined)	-5	·	·	1	·	-19	·	·	·	·
CC1=CC2=NC(=O)/C(=C\c3cc(C)n(-c4ccc(F)cc4)c3C)C(=N)N2O1	2	-7	1	43*	0	87*	5	8	50*	38*
COc1cccc(CNC(=O)[C@H]2CCCN2C(=O)[C@H]2CCCN2C(=O)c2ccccc2)c1	·	·	·	6	·	-8	·	·	·	·
CS(=O)(=O)c1cccc(NC(=O)c2ccc(Cl)c(Cl)c2)c1	1	-1	4	88*	1	26	60*	43*	48	28*
O=C(Nc1cccc(C(F)(F)F)c1)c1csc([C@H]2C[C@H](O)[C@@H](CO)O2)n1	·	·	·	2	·	-12	·	·	·	·
COc1ccc(C(=O)NNC(=S)NC(=O)c2cccc([N+](=O)[O-])c2)cc1	9	·	·	66*	·	17	88*	64*	36	26*
CCCCc1ccc(NC(=O)C2CCN(S(C)(=O)=O)CC2)cc1	2	-9	-1	57*	0	26	-1	1	1	11
O=C(NNC(=O)c1ccc(Cl)c(Cl)c1)c1cccnc1	-9	-13	·	5	·	-34	·	·	·	·
CCOC(=O)C1=CCC(c2ccccc2)N(S(C)(=O)=O)C1 (centres undefined)	·	·	·	4	·	-9	·	·	·	·
O=C1OC(c2ccccc2)=N/C1=C\C=C\c1ccco1	-2	-9	2	5	1	4	·	·	·	·
O=C(O)c1ccc(N/N=C/C=C/c2ccccc2)cc1	2	-5	3	57*	0	4	30	12*	16	17
C=CCNC(=O)COc1coc(CN2CCN(C(=O)c3ccco3)CC2)cc1=O	-2	·	·	1	·	-43	·	·	·	·
COC(=O)[C@]12C[C@H](CC(=O)NCC34CC5CC(CC(C5)C3)C4)C(=O)N(Cc3ccccc3)C1=C[C@H](C1CCCC1)O[C@@H]2C	·	·	·	-2	·	-22	·	·	·	·
Cc1cccc(C(=O)NC(=S)NNC(=O)COc2c(C)cccc2C)c1	-5	4	0	126*	0	90*	143*	119*	96*	63*
CCCN1C(=O)c2n[nH]c(C)c2C1c1ccc2c(c1)OCO2 (centres undefined)	·	·	·	-1	·	-15	·	·	·	·
COc1ccc(NC(=O)CC2C(=O)N(Cc3ccccc3)C(=S)N2CCN2CCOCC2)cc1 (centres undefined)	0	4	2	6	2	-21	·	·	·	·
CC(C)c1ccc(OCCCN2CCC(C(O)(c3ccccc3)c3ccccc3)CC2)cc1	·	·	·	41*	·	46	59*	35*	59*	55*
C[C@H](O)[C@@H]1C(=O)N2CCc3c([nH]c4cccc(-c5ccccc5)c34)[C@@H]2C[C@@H]1N(C)C(=O)c1ccco1	·	·	·	0	·	5	·	·	·	·
SMILES	LANA-H2B inh	GPR7 antagonist	TRPN1 ag	TAAR1 ag	TRPML3 agonist	TAAR1 antag	TAAR1 ag confirm	Ga16 ag counter	TAAR1 desensitize	Ga16 antag count
C=CCC[C@@H](Cc1ccc(F)cc1)C(=O)OC[C@H](Cc1c[nH]c2ccccc12)NC(=O)[C@@H](CC=C)CC(=O)NCCO	6	·	·	74*	·	80*	52*	30*	76*	51*
Cc1[nH]n(-c2ccccc2)c(=O)c1C=NCCc1ccccc1	-1	-5	-2	59*	-1	45	91*	0	41	2
CC(C)C(=O)COc1c2occc2cc2ccc(=O)oc12	·	·	·	0	·	-9	·	·	·	·
COC(=O)C1=C(C)N(Cc2cccc(C(F)(F)F)c2)C(=NCc2ccc(OC)cc2)NC1c1cccc(F)c1 (centres undefined)	·	·	·	43*	·	55*	42*	24*	51*	42*
c1ccc(CN(CC2=NCCN2)c2ccccc2)cc1	6	-6	0	66*	1	-3	92*	3	67*	12
CN(CCC#N)S(=O)(=O)c1ccc2[nH]cc(C(=O)NCCc3ccccc3)c(=O)c2c1	6	-7	0	54*	0	12	73*	0	20	6
CC(C)c1ccc(-c2c(NCCc3ccccc3)c(=O)c2=O)cc1	-3	-11	·	49*	·	-4	37	2	13	9
Cc1c(CNCC(C)c2ccccc2)c(C(=O)O)c(C)n1Cc1ccccc1 (centres undefined)	2	-13	-1	90*	0	6	78*	2	18	-2
CCN1CCc2nc3sc(C(=O)N4CCc5ccccc5C4)c(N)c3cc2C1	6	0	·	80*	·	14	67*	4	12	13
Fc1ccc(-[n+]2nc(Nc3ccccc3)sc2-c2c(Cl)cccc2Cl)cc1	4	3	·	74*	·	32	89*	35*	73*	29*
